One compound from ChEMBL document CHEMBL4334451, “Natural Alkaloid Berberine Activity against Pseudomonas aeruginosa MexXY-Mediated Aminoglycoside Resistance: In Silico and in Vitro Studies” (J Nat Prod, 2019) can be followed below.

For data set [1], the target named is T1, MexXY/OprM (Pseudomonas aeruginosa (strain ATCC 15692 / DSM 22644 / CIP 104116 / JCM14847 / LMG 12228 / 1C / PRS 101 / PAO1)) (UniProt Q51487+Q9ZNG9+Q9ZNG8). The data set can be described thus: Inhibition of MexXY/OPRM in Pseudomonas aeruginosa C103 assessed as bacterial growth up to 320 ug/ml incubated for 24 to 48 hrs by broth microdilution method. The class given is protein-complex assay. The procedure, abridged:
(§1)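 Broth microdilution following CLSI guidelines, with P. aeruginosa ATCC 27853 as reference strain. Berberine was tested at 2-fold concentrations from 10 to 320 µg/ml, dissolved in 50% DMSO/50% methanol, with the top concentration set to keep final DMSO close to 1%. Plates were incubated at 37°C and read for visible growth at 24 and 48 h.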

For data set [2], the target named is T1, MexXY/OprM (Pseudomonas aeruginosa (strain ATCC 15692 / DSM 22644 / CIP 104116 / JCM14847 / LMG 12228 / 1C / PRS 101 / PAO1)). Put plainly: Inhibition of MexXY/OPRM in Pseudomonas aeruginosa AR48 assessed as reduction in bacterial resistance to tobramycin by measuring fold reduction in tobramycin MIC at 80 ug/ml incubated for 24 to 48 hrs by broth microdilution method. Type of data set: protein-complex assay.

For data set [3] the target is unchanged. Put plainly: Inhibition of MexXY/OPRM in Pseudomonas aeruginosa C73 assessed as reduction in bacterial resistance to tobramycin by measuring tobramycin MIC at 80 ug/ml incubated for 24 to 48 hrs by broth microdilution method (reference value: 128 ug/ml). Type of data set: protein-complex assay. (Dilution methods test growth across graded concentrations, often in twofold steps.)

The target is the same in data set [4]. The data set can be described thus: Inhibition of MexXY/OPRM in Pseudomonas aeruginosa C67 assessed as reduction in bacterial resistance to tobramycin by measuring tobramycin MIC at 80 ug/ml incubated for 24 to 48 hrs by broth microdilution method (reference value: 16 ug/ml). The class given is protein-complex assay.
The target is the same in data set [5]. The data set can be described thus: Inhibition of MexXY/OPRM in Pseudomonas aeruginosa C95 assessed as bacterial growth up to 320 ug/ml incubated for 24 to 48 hrs by broth microdilution method. The class given is protein-complex assay. Summed up: (§2)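 Broth microdilution per CLSI, with P. aeruginosa ATCC 27853 as reference strain, in 2-fold dilution series. Plates were incubated at 37°C and read for visible growth at 24 and 48 h. Berberine stock was in 50% DMSO/50% methanol, with final DMSO kept near 1%. Berberine was tested at 10–320 µg/ml, alone or at a fixed level with serial tobramycin.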

Data set [6] has the same target. The data set can be described thus: Inhibition of MexXY/OPRM in Pseudomonas aeruginosa C93 assessed as reduction in bacterial resistance to tobramycin by measuring tobramycin MIC at 80 ug/ml incubated for 24 to 48 hrs by broth microdilution method (reference value: >128 ug/ml). The class given is protein-complex assay. The procedure, abridged: as §2
The target is the same in data set [7]. The data set can be described thus: Inhibition of MexXY/OPRM in Pseudomonas aeruginosa AR51 assessed as reduction in bacterial resistance to tobramycin by measuring tobramycin MIC at 80 ug/ml incubated for 24 to 48 hrs by broth microdilution method (reference value: 16 ug/ml). Type of data set: protein-complex assay.
For data set [8] the target is unchanged. Put plainly: Inhibition of MexXY/OPRM in Pseudomonas aeruginosa K767 assessed as reduction in bacterial resistance to tobramycin by measuring tobramycin MIC at 80 ug/ml incubated for 24 to 48 hrs by broth microdilution method (reference value: 0.25 ug/ml). The class given is protein-complex assay. The procedure, abridged: as §2
Data set [9] shares this target. Put plainly: Inhibition of MexXY/OPRM in Pseudomonas aeruginosa C103 assessed as reduction in bacterial resistance to tobramycin by measuring tobramycin MIC at 80 ug/ml incubated for 24 to 48 hrs by broth microdilution method (reference value: 4 ug/ml). Type of data set: protein-complex assay.
Data set [10] shares this target. The data set can be described thus: Inhibition of MexXY/OPRM in Pseudomonas aeruginosa C59 assessed as bacterial growth up to 320 ug/ml incubated for 24 to 48 hrs by broth microdilution method. The class given is protein-complex assay. The procedure, abridged: as §1
Data set [11] has the same target. The data set can be described thus: Inhibition of MexXY/OPRM in Pseudomonas aeruginosa C73 assessed as bacterial growth up to 320 ug/ml incubated for 24 to 48 hrs by broth microdilution method. Type of data set: protein-complex assay. The procedure, abridged:
as §1

The target is the same in data set [12]. Put plainly: Inhibition of MexXY/OPRM in Pseudomonas aeruginosa C84 assessed as reduction in bacterial resistance to tobramycin by measuring fold reduction in tobramycin MIC at 80 ug/ml incubated for 24 to 48 hrs by broth microdilution method. Type of data set: protein-complex assay. Summed up:
(§3)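 Tobramycin MIC by CLSI broth microdilution at 37°C, read at 24 and 48 h, with and without a fixed berberine concentration selected from checkerboard assays. Berberine stock was in 50% DMSO/50% methanol, final DMSO about 1%. A 2-fold decrease in tobramycin MIC was scored as synergy.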

The target is the same in data set [13]. Put plainly: Inhibition of MexXY/OPRM in Pseudomonas aeruginosa C86 assessed as reduction in bacterial resistance to tobramycin by measuring fold reduction in tobramycin MIC at 80 ug/ml incubated for 24 to 48 hrs by broth microdilution method. The class given is protein-complex assay. Summed up: as §3
Data set [14] has the same target. Put plainly: Inhibition of MexXY/OPRM in Pseudomonas aeruginosa C70 assessed as bacterial growth up to 320 ug/ml incubated for 24 to 48 hrs by broth microdilution method. The class given is protein-complex assay. Summed up:
as §1

Data set [15] shares this target. The data set can be described thus: Inhibition of MexXY/OPRM in Pseudomonas aeruginosa PA14 assessed as reduction in bacterial resistance to tobramycin by measuring tobramycin MIC at 80 ug/ml incubated for 24 to 48 hrs by broth microdilution method (reference value: 0.125 ug/ml). The class given is protein-complex assay. Summed up: as §2
Data set [16] shares this target. Put plainly: Inhibition of MexXY/OPRM in Pseudomonas aeruginosa C83 assessed as bacterial growth up to 320 ug/ml incubated for 24 to 48 hrs by broth microdilution method. Type of data set: protein-complex assay. Summed up: as §1
Data set [17] shares this target. The data set can be described thus: Inhibition of MexXY/OPRM in Pseudomonas aeruginosa C60 assessed as bacterial growth up to 320 ug/ml incubated for 24 to 48 hrs by broth microdilution method. Type of data set: protein-complex assay. The procedure, abridged:
as §1

Data set [18] has the same target. The data set can be described thus: Inhibition of MexXY/OPRM in Pseudomonas aeruginosa C54 assessed as bacterial growth up to 320 ug/ml incubated for 24 to 48 hrs by broth microdilution method. Type of data set: protein-complex assay. Summed up:
as §1

Data set [19] has the same target. The data set can be described thus: Inhibition of MexXY/OPRM in Pseudomonas aeruginosa C9 assessed as reduction in bacterial resistance to tobramycin by measuring tobramycin MIC at 80 ug/ml incubated for 24 to 48 hrs by broth microdilution method (reference value: 2 ug/ml). The class given is protein-complex assay. The procedure, abridged: as §2
The next data set concerns Erythrocyte. Put plainly: Hemolytic activity in human RBC at 10 to 320 ug/ml incubated for 1 hr by spectrophotometry. The class given is ADME, cell-based. The procedure, abridged:
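Fresh heparinized human blood diluted in PBS pH 7.4, washed 3x, resuspended to ~20 vol%. Erythrocyte suspension mixed 1:1 with 1:2 serial berberine dilutions in PBS. PBS served as negative control, 0.2 vol% Triton X-100 as positive control.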

In data set [20] the target is T1, MexXY/OprM (Pseudomonas aeruginosa (strain ATCC 15692 / DSM 22644 / CIP 104116 / JCM14847 / LMG 12228 / 1C / PRS 101 / PAO1)). The data set can be described thus: Inhibition of MexXY/OPRM in Pseudomonas aeruginosa AR51 assessed as bacterial growth up to 320 ug/ml incubated for 24 to 48 hrs by broth microdilution method. The class given is protein-complex assay. The procedure, abridged: as §1

Data set [21] has the same target. The data set can be described thus: Inhibition of MexXY/OPRM in Pseudomonas aeruginosa C60 assessed as reduction in bacterial resistance to tobramycin by measuring fold reduction in tobramycin MIC at 80 ug/ml incubated for 24 to 48 hrs by broth microdilution method. The class given is protein-complex assay.
Data set [22] shares this target. The data set can be described thus: Inhibition of MexXY/OPRM in Pseudomonas aeruginosa C51 assessed as reduction in bacterial resistance to tobramycin by measuring tobramycin MIC at 80 ug/ml incubated for 24 to 48 hrs by broth microdilution method (reference value: 0.125 ug/ml). The class given is protein-complex assay.

Calls of active or inactive are those of the source. The calls are words filed in the database; no cut-off is given here. Bounds are passed on as bounds.

As for `COc1ccc2cc3[n+](cc2c1OC)CCc1cc2c(cc1-3)OCO2` [BERBERINE], the inhibition result in [1], in [5], in [10], in [11], in data set [14] and in data set [16] was “inactive” in each case. Moreover, the inhibition result in data set [17], in data set [18] and in data set [20] was “inactive” in each case. The fold change (FC) in [2], in [12], in data set [13] and in [21] was greater than 2 in each case. The MIC in data set [3] was found to be 64 µg/mL; in [4] it was 16 µg/mL; in [6], 64 µg/mL; in data set [7], 8 µg/mL; in [8] it was 0.125 µg/mL; in [9], 4 µg/mL. Also, the MIC in data set [15] is 0.125 µg/mL; in data set [19] it was 1 µg/mL; in data set [22] it was less than 0.125 µg/mL. For the same compound, the Activity entry with Erythrocyte is “Non-Toxic”.
